ChEMBL document CHEMBL1142319, “New antitumor imidazo[2,1-b]thiazole guanylhydrazones and analogues” (2008)
Activity calls are given as the source filed them. The rule behind the calls is not given here.

Columns and labels:
HL-60 [1] = assay: Effect on cell growth in human HL60 cells assessed as cell number per mL at 2 uM; assay type: functional; design: scale not given here
In short: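 HL-60 cells in RPMI 1640 with 10% FBS and 2 mM glutamine, 37 °C, 5% CO2, doubling time about 24 h. Exposed 24 h to 2 µM compound diluted from DMSO into medium. Cells per mL counted with a Coulter counter.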

HL-60 [2] = assay: Induction of cell death in human HL60 cells at 2 uM by propidium iodide staining method; assay type: functional
In short: (§1)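 HL-60 cells in RPMI 1640 with 10% FBS and 2 mM glutamine at 37 °C, 5% CO2, exposed for 24 h to compound diluted in medium from DMSO. Cells were counterstained with propidium iodide (5 µg/mL) for plasma membrane integrity and analysed by flow cytometry. The readout is the percentage of PI-positive cells.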

Cancer cell lines [3] = assay: Inhibition of human colon cancer cells; assay type: functional; conditions: for TGI: read-out: pTGI (converted)
In short: (§2)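 NCI 60-cell-line panel, with results grouped by tissue subpanel. Compounds dissolved in DMSO and tested at five 10-fold dilutions, top concentration 10^-4 M. Values given as -log molar concentration for 50% growth inhibition (pGI50), total growth inhibition (pTGI) and 50% cell kill (pLC50), with subpanel means calculated.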

[4] = target: T1, S-adenosylmethionine decarboxylase proenzyme (Homo sapiens) (UniProt P17707); assay: Inhibition of human S-adenosyl methionine decarboxylase in HL60 cells at 1 to 100 uM; assay type: cell-based; conditions: HL-60
T1 sequence (whole entry): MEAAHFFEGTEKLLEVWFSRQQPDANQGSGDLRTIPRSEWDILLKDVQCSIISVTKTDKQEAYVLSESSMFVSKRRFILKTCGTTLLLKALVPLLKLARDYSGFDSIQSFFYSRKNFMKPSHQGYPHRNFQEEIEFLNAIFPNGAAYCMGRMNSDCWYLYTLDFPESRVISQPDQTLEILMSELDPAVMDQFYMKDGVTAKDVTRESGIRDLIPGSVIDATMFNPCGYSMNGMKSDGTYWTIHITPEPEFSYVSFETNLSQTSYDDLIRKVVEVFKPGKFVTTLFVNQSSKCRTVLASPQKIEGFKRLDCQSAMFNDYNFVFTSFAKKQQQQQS

HL-60 [5] = assay: Induction of apoptosis in human HL60 cells assessed as caspase activity after 4 hrs; assay type: functional, cell-based
In short: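 HL-60 cells treated 4 h across a range of concentrations. DEVD-cleaving caspase (DEVDase) activity measured fluorimetrically in cell extracts. One typical experiment shown, repeated at least twice.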

HL-60 [6] = assay: Induction of cell death in human HL60 cells assessed as LDH release at 5 uM after 24 hrs; assay type: functional, cell-based
In short: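 HL-60 cells exposed 24 h to 5 µM. Medium aliquots collected and LDH activity determined spectrophotometrically from NADH at 340 nm. One typical experiment shown, repeated at least twice.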

HL-60 [7] = assay: Induction of apoptosis in human HL60 cells assessed as chromatin condensation at 5 uM after 3 hrs; assay type: functional, cell-based
In short: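 HL-60 cells on glass coverslips treated 3 h with 5 µM. Cells fixed in 4% paraformaldehyde in PBS and stained with Hoechst 0.1 µg/mL. Nuclear morphology (chromatin condensation, apoptotic bodies) scored by fluorescence microscopy. Experiment repeated at least twice.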

HL-60 [8] = assay: Disruption of mitochondrial membrane potential in human HL60 cells at 5 uM after 1 hr; assay type: functional, cell-based
In short: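 HL-60 cells exposed to 5 µM for 1 h, then loaded with 40 nM DiOC6 for 40 min at 1 × 10⁶ cells/mL, 37 °C, in the dark. Mitochondrial membrane potential read by flow cytometry. Mean ± SEM of triplicate determinations.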

HL-60 [9] = assay: Increase in peroxide formation in human HL60 cells at 5 uM after 3 hrs; assay type: functional, cell-based
In short: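 Intracellular peroxides measured in HL-60 cells after 3 h at 5 µM. Cells incubated with 5 µM DCF-DA for 30 min at 37 °C, then read by flow cytometry. Mean ± SEM of triplicates.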

HL-60 [10] = assay: Effect on energy metabolism assessed as increase in AMP/ATP ratio in human HL60 cells at 5 uM after 3 hrs; assay type: functional, cell-based
In short: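 HL-60 cells treated 3 h with 5 µM. Adenine nucleotide levels measured and the AMP/ATP ratio calculated from them. Mean ± SEM of triplicate determinations.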

Leukemia cell = assay: Inhibition of human leukemia cells; assay type: functional; conditions: for TGI: read-out: pTGI (converted); in short: as §2
Cancer cell lines [11] = assay: Inhibition of human non-small cell lung cancer cells; assay type: functional; conditions: for TGI: read-out: pTGI (converted); in short: as §2
Cancer cell lines [12] = assay: Inhibition of human CNS cancer cells; assay type: functional; conditions: for TGI: read-out: pTGI (converted); in short: as §2
Melanoma cell = assay: Inhibition of human melanoma cells; assay type: functional; conditions: for TGI: read-out: pTGI (converted); in short: as §2
Cancer cell lines [13] = assay: Inhibition of human ovarian cancer cells; assay type: functional; conditions: for TGI: read-out: pTGI (converted); in short: as §2
Cancer cell lines [14] = assay: Inhibition of human renal cancer cells; assay type: functional; conditions: for TGI: read-out: pTGI (converted); in short: as §2
Cancer cell lines [15] = assay: Inhibition of human prostate cancer cells; assay type: functional; conditions: for TGI: read-out: pTGI (converted); in short: as §2
Cancer cell lines [16] = assay: Inhibition of human breast cancer cells; assay type: functional; conditions: for TGI: read-out: pTGI (converted); in short: as §2
HL-60 [17] = assay: Cell cycle arrest in human HL60 cells assessed as accumulation at G0/G1 phase at 2 uM; assay type: functional
In short: (§3)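 HL-60 cells kept in RPMI 1640 with 10% FBS and 2 mM glutamine at 37 °C, 5% CO2. Treated 24 h at 2 µM from DMSO stock diluted in medium. Cells fixed in cold 70% ethanol and stained with propidium iodide 50 µg/mL plus RNAase 10 µg/mL for 30 min. DNA profiles read by flow cytometry on ≥10 000 cells, and phase percentages calculated.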

HL-60 [18] = assay: Cell cycle arrest in human HL60 cells assessed as accumulation at S phase at 2 uM; assay type: functional; in short: as §3
HL-60 [19] = assay: Cell cycle arrest in human HL60 cells assessed as accumulation at G2/M phase at 2 uM; assay type: functional; in short: as §3
HL-60 [20] = assay: Effect on cell growth in human HL60 cells assessed as cell number per mL at 10 uM; assay type: functional
In short: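 HL-60 cells grown in RPMI 1640 with 10% FBS and 2 mM glutamine at 37 °C, 5% CO2 (doubling time about 24 h). Compound was taken from a DMSO stock, diluted in medium and applied for 24 h. Growth was assessed by Coulter cell counting, reported as cells/mL.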

HL-60 [21] = assay: Induction of cell death in human HL60 cells at 10 uM by propidium iodide staining method; assay type: functional; in short: as §1
HL-60 [22] = assay: Cell cycle arrest in human HL60 cells assessed as accumulation at G0/G1 phase at 10 uM; assay type: functional
In short: (§4)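 HL-60 cells growing exponentially in RPMI 1640 with 10% FBS and 2 mM glutamine at 37 °C under 5% CO2. Compound was dissolved in DMSO, diluted in medium and applied for 24 h. Cells were fixed in cold 70% ethanol and stained with 50 µg/mL propidium iodide plus 10 µg/mL RNase for 30 min. DNA content was read by flow cytometry (≥10,000 cells) and the percentage of cells in each phase calculated.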

HL-60 [23] = assay: Cell cycle arrest in human HL60 cells assessed as accumulation at S phase at 10 uM; assay type: functional; in short: as §4
HL-60 [24] = assay: Cell cycle arrest in human HL60 cells assessed as accumulation at G2/M phase at 10 uM; assay type: functional; in short: as §4

SMILES	Activity (HL-60 [1])	Activity (HL-60 [2]) [%]	GI50 (Cancer cell lines [3]) [µM]	TGI (Cancer cell lines [3]) [µM]	GI50 (Leukemia cell) [µM]	GI50 (Cancer cell lines [11]) [µM]	TGI (Cancer cell lines [11]) [µM]	GI50 (Cancer cell lines [12]) [µM]	TGI (Cancer cell lines [12]) [µM]	GI50 (Melanoma cell) [µM]	TGI (Melanoma cell) [µM]	GI50 (Cancer cell lines [13]) [µM]	TGI (Cancer cell lines [13]) [µM]	GI50 (Cancer cell lines [14]) [µM]	TGI (Cancer cell lines [14]) [µM]	GI50 (Cancer cell lines [15]) [µM]	TGI (Cancer cell lines [15]) [µM]	GI50 (Cancer cell lines [16]) [µM]	TGI (Cancer cell lines [16]) [µM]	Activity (HL-60 [17]) [%]	other results
Cc1nn2c(/C=N/NC(=N)N)c(-c3ccc(Cl)c([N+](=O)[O-])c3)nc2s1	410	31	0.646	2.82	0.575	3.31	11.5	1.23	9.77	1.45	2.95	1.48	4.27	1.23	3.63	1.1	2.63	1.02	6.92	29.9	Activity [4]: Active; Activity (HL-60 [5]): Dose-dependent effect; Activity (HL-60 [6]): Active; Activity (HL-60 [7]): Active; Activity (HL-60 [8]): Active; Activity (HL-60 [9]): Active; Activity (HL-60 [10]): Active; TGI (Leukemia cell): 3.63 µM; Activity (HL-60 [18]): 53.6%; Activity (HL-60 [19]): 16.5%
COc1cc([N+](=O)[O-])c(OC)cc1-c1nc2sc(Cl)cn2c1/C=N\NC1=NCCN1	485	22	0.501	2.95	2.63	0.933	4.79	0.646	2.09	1.26	3.89	0.741	1.86	1.35	3.39	0.759	1.15	1.82	42.7	33.1	Activity [4]: Active; Activity (HL-60 [5]): Dose-dependent effect; Activity (HL-60 [6]): Active; Activity (HL-60 [7]): Active; Activity (HL-60 [8]): Active; Activity (HL-60 [9]): Active; Activity (HL-60 [10]): Active; Activity (HL-60 [18]): 51.9%; Activity (HL-60 [19]): 15.1%
Cc1cn2c(/C=N/NC3=NCCN3)c(-c3ccc(Cl)c([N+](=O)[O-])c3)nc2s1	780	11.9	1.2	10	0.676	1.55	6.03	1.07	4.27	0.977	2.4	1.41	3.39	1.45	3.72	1.15	2.95	1.82	7.59	31.3	TGI (Leukemia cell): 6.17 µM; Activity (HL-60 [18]): 53.7%; Activity (HL-60 [19]): 15%
Cc1cn2c(/C=N/NC(=N)NN)c(-c3ccc(Cl)c([N+](=O)[O-])c3)nc2s1	760	7.8	0.955	2.09	6.31	2.4	9.77	1.12	2.95	1.82	4.57	1.29	3.72	3.24	8.51	3.39	9.55	1.55	5.37	35	Activity (HL-60 [18]): 51.9%; Activity (HL-60 [19]): 13.1%
Cc1cn2c(/C=N/NC(=N)N)c(-c3cc(Cl)sc3Cl)nc2s1	750	7.4	1.02	3.98	0.891	1.1	3.63	1.12	4.37	1.05	3.09	1.02	2.34	1.23	3.02	0.794	1.48	1.23	2.63	35.3	TGI (Leukemia cell): 1.78 µM; Activity (HL-60 [18]): 50%; Activity (HL-60 [19]): 14.7%
CC(/C=N/NC(=N)N)=N\NC(=N)N [MITOGUAZONE]			12.6	501	7.94	25.1	316	20	251	39.8	316	15.8	316	20	501	100	1580	15.8	316		Activity (HL-60 [20]): 702; Activity (HL-60 [21]): 5.2%; TGI (Leukemia cell): 631 µM; Activity (HL-60 [22]): 43.6%; Activity (HL-60 [23]): 40.9%; Activity (HL-60 [24]): 15.5%
